# Columns and labels:
# Rattus norvegicus [1] = assay: Effect on the cardiovascular response to tyramine challenge was measured in conscious spontaneously hypertensive rats administered perorally at 50 mg/kg; assay type: functional, Heart; details: route oral
# Rattus norvegicus [2] = species on record: Rattus norvegicus; assay type: functional, Artery; details: dose 100 mg/kg; route oral
# Rattus norvegicus [3] = assay: Effect on the cardiovascular response to epinephrine (2ug/kg, iv) challenge was measured in conscious spontaneously hypertensive rats administered perorally at 50 mg/kg; assay type: functional, Heart; details: route oral
# Outline: (§1)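 Male Okamoto-Aoki SHR, about 350 g, conscious, held supine with elastic tape; tail base locally anesthetized with 2% procaine sc. Control responses were recorded first. Vehicle (10 mL/kg) or compound was then given orally, and challenges were repeated 1 h later. Challenges were a 75° tilt for 30 s and iv agonists (epinephrine 1 or 2 μg/kg). Read-out was change in MABP (mmHg); paired Student's t test.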
# Rattus norvegicus [4] = assay: Effect on the cardiovascular response to isoproterenol challenge was measured in conscious spontaneously hypertensive rats administered perorally at 1 mL/100g; assay type: functional, Heart
# Rattus norvegicus [5] = assay: The antihypertensive activity was assessed by measuring the heart rate in rats when administered at 25 mg/kg; assay type: functional
# Outline: (§2)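 16-week-old male SH rats (Okamoto) were dosed by oral gavage in 3% starch in normal saline (2 mL/kg), plus an oral saline load of 25 mL/kg. They were redosed at 24 h without the saline load. MABP and HR were taken by direct femoral arterial puncture under local anesthesia 4 h after the second dose. HR was rounded to 10 bpm.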
# Rattus norvegicus [6] = assay: Effect on the cardiovascular response to angiotensin II challenge was measured in conscious spontaneously hypertensive rats administered perorally at 1 mL/100g; assay type: functional, Heart
# Rattus norvegicus [7] = assay: Effect on the cardiovascular response to DMPP challenge was measured in conscious spontaneously hypertensive rats administered perorally at 50 mg/kg; assay type: functional, Heart; details: route oral
# Rattus norvegicus [8] = assay: Effect on the cardiovascular response to tilt challenge was measured in conscious spontaneously hypertensive rats administered perorally at 1 mL/100g; assay type: functional, Heart; outline: as §1
# Rattus norvegicus [9] = assay: Effect on the cardiovascular response to ACH challenge was measured in conscious spontaneously hypertensive rats administered perorally at 1 mL/100g; assay type: functional, Heart
# Rattus norvegicus [10] = assay: Effect on the cardiovascular response to isoproterenol challenge was measured in conscious spontaneously hypertensive rats administered perorally at 8 mL/100 g; assay type: functional, Heart
# Rattus norvegicus [11] = assay: Effect on the cardiovascular response to ACH challenge was measured in conscious spontaneously hypertensive rats administered perorally at 8 mL/100 g; assay type: functional, Heart
# Rattus norvegicus [12] = assay: Effect on the […] was measured in conscious spontaneously hypertensive rat administered perorally at 1 mL/100g; assay type: functional, Heart
# Rattus norvegicus [13] = assay: Effect on the cardiovascular response to angiotensin II challenge was measured in conscious spontaneously hypertensive rats administered perorally at 8 mL/100 g; assay type: functional, Heart
# Rattus norvegicus [14] = assay: Effect on the cardiovascular response to tyramine challenge was measured in conscious spontaneously hypertensive rats administered perorally at 8 mL/100 g; assay type: functional, Heart
# Rattus norvegicus [15] = assay: Effect on the cardiovascular response to norepinephrine challenge was measured in conscious spontaneously hypertensive rats administered perorally at 1 mL/100g; assay type: functional, Heart
# Rattus norvegicus [16] = assay: Effect on the cardiovascular response to norepinephrine challenge was measured in conscious spontaneously hypertensive rats administered perorally at 50 mg/kg; assay type: functional, Heart; details: route oral
# Rattus norvegicus [17] = assay: Effect on the cardiovascular response to isoproterenol challenge was measured in conscious spontaneously hypertensive rats administered perorally at 50 mg/kg; assay type: functional, Heart; details: route oral
# Rattus norvegicus [18] = assay: Effect on the cardiovascular response to angiotensin II challenge was measured in conscious spontaneously hypertensive rats administered perorally at 50 mg/kg; assay type: functional, Heart; details: route oral
# Rattus norvegicus [19] = assay: Effect on the cardiovascular response to epinephrine (1ug/kg, iv) challenge was measured in conscious spontaneously hypertensive rats administered perorally at 50 mg/kg; assay type: functional, Heart; details: route oral; outline: as §1
# Rattus norvegicus [20] = assay: Effect on the cardiovascular response to norepinephrine challenge was measured in conscious spontaneously hypertensive rats administered perorally at 8 mL/100 g; assay type: functional, Heart
# Rattus norvegicus [21] = assay: Effect on the cardiovascular response to ACH challenge was measured in conscious spontaneously hypertensive rats administered perorally at 50 mg/kg; assay type: functional, Heart; details: route oral
# Rattus norvegicus [22] = assay: Effect on the cardiovascular response to epinephrine (2ug/kg, iv) challenge was measured in conscious spontaneously hypertensive rats administered perorally at 1 mL/100g; assay type: functional, Heart; outline: as §1
# Rattus norvegicus [23] = assay: Assessment of antihypertensive activity at 100 mg/kg administered perorally by measuring the heart rate in rats; assay type: functional; details: route oral
# Rattus norvegicus [24] = assay: Effect on the cardiovascular response to DMPP challenge was measured in conscious spontaneously hypertensive administered perorally rats at 1 mL/100g; assay type: functional, Heart
# Rattus norvegicus [25] = assay: Effect on the cardiovascular response to epinephrine (1ug/kg, iv) challenge was measured in conscious spontaneously hypertensive rats administered perorally at 1 mL/100g; assay type: functional, Heart; outline: as §1
# Rattus norvegicus [26] = assay: Effect on the cardiovascular response to tilt challenge was measured in conscious spontaneously hypertensive rats administered perorally at 50 mg/kg; assay type: functional, Heart; details: route oral; outline: as §1
# Rattus norvegicus [27] = assay: The antihypertensive activity was assessed by measuring the heart rate in rats when administered at 50 mg/kg; assay type: functional; outline: as §2
# Rattus norvegicus [28] = assay: The antihypertensive activity was assessed by measuring the mean arterial blood pressure in rats when administered at 50 mg/kg; assay type: functional; outline: as §2
# Rattus norvegicus [29] = assay: The antihypertensive activity was assessed by measuring the mean arterial blood pressure in rats when administered at 25 mg/kg; assay type: functional; outline: as §2
smiles,measurement,setting,value
Nc1n[nH]c(N2CCN(Cc3cccc(Cl)c3)CC2)n1,MABP,Rattus norvegicus [1],34.8 delta mmHg
same,MABP,Rattus norvegicus [2],89 mmHg
same,MABP,Rattus norvegicus [3],50.7 delta mmHg
same,MABP,Rattus norvegicus [4],-38.5 delta mmHg
same,HR,Rattus norvegicus [5],440 beats min-1
same,MABP,Rattus norvegicus [6],49 delta mmHg
same,MABP,Rattus norvegicus [7],30.3 delta mmHg
same,MABP,Rattus norvegicus [8],17.3 delta mmHg
same,MABP,Rattus norvegicus [9],-54.5 delta mmHg
same,MABP,Rattus norvegicus [10],-49.8 delta mmHg
same,MABP,Rattus norvegicus [11],-68.5 delta mmHg
same,MABP,Rattus norvegicus [12],34.5 delta mmHg
same,MABP,Rattus norvegicus [13],55 delta mmHg
same,MABP,Rattus norvegicus [14],35.3 delta mmHg
same,MABP,Rattus norvegicus [15],45.8 delta mmHg
same,MABP,Rattus norvegicus [16],63 delta mmHg
same,MABP,Rattus norvegicus [17],-46.7 delta mmHg
same,MABP,Rattus norvegicus [18],70.2 delta mmHg
same,MABP,Rattus norvegicus [19],29 delta mmHg
same,MABP,Rattus norvegicus [20],47.8 delta mmHg
same,MABP,Rattus norvegicus [21],-47 delta mmHg
same,MABP,Rattus norvegicus [22],37.3 delta mmHg
same,HR,Rattus norvegicus [23],300 beats min-1
same,MABP,Rattus norvegicus [24],52.5 delta mmHg
same,MABP,Rattus norvegicus [25],28.8 delta mmHg
same,MABP,Rattus norvegicus [26],9.3 delta mmHg
same,HR,Rattus norvegicus [27],440 beats min-1
same,MABP,Rattus norvegicus [28],113 mmHg
same,MABP,Rattus norvegicus [29],132 mmHg

# Source: ChEMBL document CHEMBL1124416, “5-(1-piperazinyl)-1H-1,2,4-triazol-3-amines as antihypertensive agents” (1989)
